One test has as its target Beta-secretase 1 (Homo sapiens, UniProt P56817). Nature of the test: Inhibition of recombinant beta-secretase 1.
Test [1] in a line: Inhibition of beta-secretase in neuroblastoma cells assessed as inhibition of amyloid beta production. The settings on record: Homo sapiens. The class given is cell-based. An outline of the steps: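 Cell-based assay in neuroblastoma cells. IC50 is reported as an average value.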

From ChEMBL document CHEMBL2062429, “Structure-based design, synthesis, and biological evaluation of dihydroquinazoline-derived potent β-secretase inhibitors” (Bioorg Med Chem Lett, 2012) come the findings set out here.

Chain of Beta-secretase 1 (P56817 whole entry): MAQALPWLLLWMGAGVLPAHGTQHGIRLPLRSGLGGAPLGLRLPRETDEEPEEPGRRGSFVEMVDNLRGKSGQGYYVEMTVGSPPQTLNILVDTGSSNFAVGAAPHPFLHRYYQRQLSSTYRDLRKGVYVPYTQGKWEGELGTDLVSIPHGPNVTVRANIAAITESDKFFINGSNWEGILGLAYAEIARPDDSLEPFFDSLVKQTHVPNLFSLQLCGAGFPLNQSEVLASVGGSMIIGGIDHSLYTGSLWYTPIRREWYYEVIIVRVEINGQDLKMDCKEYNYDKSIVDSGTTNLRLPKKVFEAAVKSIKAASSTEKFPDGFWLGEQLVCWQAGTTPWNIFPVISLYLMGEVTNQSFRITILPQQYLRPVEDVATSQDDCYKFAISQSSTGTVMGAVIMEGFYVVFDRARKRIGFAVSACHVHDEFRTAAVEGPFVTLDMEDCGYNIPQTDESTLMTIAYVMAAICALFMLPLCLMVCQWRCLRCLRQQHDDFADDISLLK

As usually defined, the Ki is a measure of affinity in units of concentration, obtained from inhibition or displacement. For the molecule `Cc1nc(CCN(C(=O)CC[C@@H](C2CCCCC2)N2Cc3cc(Oc4ccccc4)ccc3N=C2N)C2CCCCC2)cs1`, the Ki at Beta-secretase 1 was determined as 106 nM. For orientation: IC50 means the concentration needed to halve the response being measured. As for `CN(C(=O)CC[C@@H](c1ccccc1)N1Cc2cc(Oc3ccccc3)ccc2N=C1N)C1CCCCC1`, the Ki at Beta-secretase 1 stood at 164 nM. Moreover, in test [1], the IC50 came out at 482 nM.

For the molecule `CN(C(=O)OC[C@@H](c1ccccc1)N1Cc2cc(Oc3ccccc3)ccc2N=C1N)C1CCCCC1`, the inhibitory constant (Ki) at Beta-secretase 1 came out at 783 nM. The IC50 in test [1] turned out to be 3400 nM. For `CN(C(=O)OC[C@@H](C1CCCCC1)N1Cc2cc(Oc3ccccc3)ccc2N=C1N)C1CCCCC1`, the Ki on Beta-secretase 1 came out at 37.5 nM. On to `NC1=Nc2ccc(Oc3ccccc3)cc2CN1[C@@H](COC(=O)NC1CCCCC1)C1CCCCC1`, for which the Ki on Beta-secretase 1 stood at 60 nM. For `CN(C(=O)CC[C@@H]([C@H]1CCCOC1)N1Cc2cc(Oc3ccccc3)ccc2N=C1N)C1CCCCC1`, on Beta-secretase 1, the Ki was determined as 122 nM. For `Cc1nc(CN(C(=O)OC[C@@H](C2CCCCC2)N2Cc3cc(Oc4ccccc4)ccc3N=C2N)C2CCCCC2)cs1`, the Ki on Beta-secretase 1 worked out at 1460 nM. For `Cc1nc(CN(C(=O)CC[C@@H](C2CCCCC2)N2Cc3cc(Oc4ccccc4)ccc3N=C2N)C2CCCCC2)cs1`, the inhibition constant (Ki) at Beta-secretase 1 amounted to 79 nM. Also, in test [1], the IC50 turned out to be 390 nM.

For `Cc1nc(C(C)N(C(=O)CC[C@@H](C2CCCCC2)N2Cc3cc(Oc4ccccc4)ccc3N=C2N)C2CCCCC2)cs1` (stereo partly drawn), the Ki on Beta-secretase 1 came out at 104 nM. The same measure, in the same setting: to `CC(C)c1nc(CN(C(=O)CC[C@@H](C2CCCCC2)N2Cc3cc(Oc4ccccc4)ccc3N=C2N)C2CCCCC2)cs1` belongs 144 nM.

Regarding `COCc1nc(CN(C(=O)CC[C@@H](C2CCCCC2)N2Cc3cc(Oc4ccccc4)ccc3N=C2N)C2CCCCC2)cs1`, the Ki on Beta-secretase 1 turned out to be 13 nM. Besides, in test [1], the IC50 was determined as 21 nM. On the same counts, the results for `Cn1cc(CN(C(=O)CC[C@@H](C2CCCCC2)N2Cc3cc(Oc4ccccc4)ccc3N=C2N)C2CCCCC2)cn1` are 11 nM and 23 nM. For `NC1=Nc2ccc(Oc3ccccc3)cc2CN1[C@@H](CCC(=O)N(Cc1cn[nH]c1)C1CCCCC1)C1CCCCC1`, at Beta-secretase 1, the Ki turned out to be 23 nM. With `Cc1[nH]ncc1CN(C(=O)CC[C@@H](C1CCCCC1)N1Cc2cc(Oc3ccccc3)ccc2N=C1N)C1CCCCC1`, the Ki at Beta-secretase 1 is 39 nM. Also, the IC50 in test [1] worked out at 51 nM. Consider `CN(C(=O)CC[C@@H](C1CCCCC1)N1Cc2cc(Oc3ccccc3)ccc2N=C1N)C1CCCCC1`, for which the half-maximal inhibitory concentration (IC50) in test [1] was determined as 71 nM.

For the molecule `CN(C(=O)OC[C@@H](C1CCCOC1)N1Cc2cc(Oc3ccccc3)ccc2N=C1N)C1CCCCC1` (mixture of isomers), at Beta-secretase 1, the inhibitory constant (Ki) came out at 104 nM. The IC50 in test [1] was 1100 nM.
